The record followed here is ChEMBL document CHEMBL2434823, “Design, synthesis and biological activities of some 7-aminocephalosporanic acid derivatives” (Eur J Med Chem, 2013).

The source made the active and inactive calls. The calls are words filed in the database; no cut-off is given here.

Assay [1] can be described thus: Inhibition of Bacillus cereus metallo beta-lactamase assessed as nitrocefin substrate hydrolysis after 20 mins. The procedure, abridged: (§1)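 Commercial B. cereus metallo-β-lactamase (1.5 µM solution) was combined with nitrocefin (150 µM solution) and compound in 25 mM PIPES pH 7.0 containing 100 µM ZnSO4. A486 was read continuously for 20 min at 37 °C. Residual activity was taken relative to the no-inhibitor control, in triplicate. Screening used 1 mM final; IC50 came from a concentration series. HgCl2 was the positive control.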

Assay [2] concerns Bacillus cereus. Description: Inhibition of Bacillus cereus metallo beta-lactamase assessed as nitrocefin substrate hydrolysis at 1 mM after 20 mins. The procedure, abridged:
as §1

In assay [3] the test system is Saccharomyces cerevisiae. Nature of the assay: Antimicrobial activity against Saccharomyces cerevisiae RSKK 251. It is filed as functional.
In assay [4] the test system is Mycolicibacterium smegmatis. Description: Antimicrobial activity against Mycobacterium smegmatis ATCC 607. It is filed as functional.
Assay [5] deals with Candida albicans. Description: Antimicrobial activity against Candida albicans ATCC 60193. The format is functional.
Assay [6] has as its system Enterococcus faecalis. Description: Antimicrobial activity against Enterococcus faecalis ATCC 29212. The format is functional. The method, boiled down: (§2)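 Compound stocks were 20.000 µg/mL in hexane. DMSO diluted 1:10 served as the solvent control, and ampicillin was the reference drug.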
The subject of assay [7] is Bacillus cereus. Description: Antimicrobial activity against Bacillus cereus 702 Roma. It is filed as functional. The procedure, abridged: as §2
Assay [8] concerns Staphylococcus aureus. Description: Antimicrobial activity against Staphylococcus aureus ATCC 25923. It is filed as functional. The procedure, abridged: as §2
For assay [9], the system named is Yersinia pseudotuberculosis. Nature of the assay: Antimicrobial activity against Yersinia pseudotuberculosis ATCC 911. It is filed as functional. The procedure, abridged: (§3)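 Compounds were dissolved in […] as 20.000 µg/mL stocks. Ampicillin (10 µg) was the reference antibacterial, and DMSO diluted 1:10 was the solvent control.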
Assay [10] relates to Pseudomonas aeruginosa. Description: Antimicrobial activity against Pseudomonas aeruginosa ATCC 43288. The format is functional. The method, boiled down: as §2
Assay [11] concerns Saccharomyces cerevisiae. Nature of the assay: Antimicrobial activity against Saccharomyces cerevisiae RSKK 251 at 5 ug. It is filed as functional. The conditions noted are these: read-out: IZ. The procedure, abridged:
(§4)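 Compounds were dissolved in […] as 20.000 µg/mL stocks. Fluconazole (5 µg) was the reference antifungal, and DMSO diluted 1:10 was the solvent control.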

Assay [12] has as its system Candida albicans. Nature of the assay: Antimicrobial activity against Candida albicans ATCC 60193 at 5 ug. It is filed as functional. The conditions noted are these: read-out: IZ. The procedure, abridged:
as §4

A further assay deals with Urease (Canavalia ensiformis, UniProt P07374). Nature of the assay: Inhibition of jack bean urease using urea as substrate assessed as ammonia production after 15 mins. The method, boiled down:
(§5)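 Jack bean urease in pH 8.2 buffer (100 mM urea, 0.01 M K2HPO4, 1 mM EDTA, 0.01 M LiCl) was incubated with compound for 15 min at room temperature. Ammonia was measured by the indophenol method (phenol/nitroprusside, then NaOH/NaOCl) at A625 after 20 min. Inhibition % = 100 − (OD test/OD control)×100. […] Thiourea was the standard.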

For assay [13], the target named is Urease (Canavalia ensiformis) (UniProt P07374). Description: Inhibition of jack bean urease using urea as substrate assessed as ammonia production at 250 ug/ml after 15 mins relative to control. The procedure, abridged:
as §5

Assay [14] has the same target. Nature of the assay: Inhibition of jack bean urease using urea as substrate assessed as ammonia production at 100 ug/ml after 15 mins relative to control.
Assay [15] concerns Bacillus cereus. Description: Antimicrobial activity against Bacillus cereus 702 Roma at 10 ug. It is filed as functional. The conditions noted are these: read-out: IZ.
The subject of assay [16] is Enterococcus faecalis. Nature of the assay: Antimicrobial activity against Enterococcus faecalis ATCC 29212 at 10 ug. It is filed as functional. The conditions noted are these: read-out: IZ.
The subject of assay [17] is Staphylococcus aureus. Nature of the assay: Antimicrobial activity against Staphylococcus aureus ATCC 25923 at 10 ug. It is filed as functional. The conditions noted are these: read-out: IZ.
The test system of assay [18] is Pseudomonas aeruginosa. Description: Antimicrobial activity against Pseudomonas aeruginosa ATCC 43288 at 10 ug. It is filed as functional. The conditions noted are these: read-out: IZ.
Assay [19] relates to Yersinia pseudotuberculosis. Nature of the assay: Antimicrobial activity against Yersinia pseudotuberculosis ATCC 911 at 10 ug. It is filed as functional. As to conditions: read-out: IZ. The method, boiled down:
as §3

A further assay concerns Escherichia coli. Nature of the assay: Antimicrobial activity against Escherichia coli ATCC 25922 at 10 ug. As to conditions: read-out: IZ. It is filed as functional. The procedure, abridged: as §3

What is called IC50 is the midpoint of a concentration-inhibition curve. One may read the inhibition as the share of the control response that was lost under treatment.

Sequence of Urease (Canavalia ensiformis) (P07374 whole entry, looked up): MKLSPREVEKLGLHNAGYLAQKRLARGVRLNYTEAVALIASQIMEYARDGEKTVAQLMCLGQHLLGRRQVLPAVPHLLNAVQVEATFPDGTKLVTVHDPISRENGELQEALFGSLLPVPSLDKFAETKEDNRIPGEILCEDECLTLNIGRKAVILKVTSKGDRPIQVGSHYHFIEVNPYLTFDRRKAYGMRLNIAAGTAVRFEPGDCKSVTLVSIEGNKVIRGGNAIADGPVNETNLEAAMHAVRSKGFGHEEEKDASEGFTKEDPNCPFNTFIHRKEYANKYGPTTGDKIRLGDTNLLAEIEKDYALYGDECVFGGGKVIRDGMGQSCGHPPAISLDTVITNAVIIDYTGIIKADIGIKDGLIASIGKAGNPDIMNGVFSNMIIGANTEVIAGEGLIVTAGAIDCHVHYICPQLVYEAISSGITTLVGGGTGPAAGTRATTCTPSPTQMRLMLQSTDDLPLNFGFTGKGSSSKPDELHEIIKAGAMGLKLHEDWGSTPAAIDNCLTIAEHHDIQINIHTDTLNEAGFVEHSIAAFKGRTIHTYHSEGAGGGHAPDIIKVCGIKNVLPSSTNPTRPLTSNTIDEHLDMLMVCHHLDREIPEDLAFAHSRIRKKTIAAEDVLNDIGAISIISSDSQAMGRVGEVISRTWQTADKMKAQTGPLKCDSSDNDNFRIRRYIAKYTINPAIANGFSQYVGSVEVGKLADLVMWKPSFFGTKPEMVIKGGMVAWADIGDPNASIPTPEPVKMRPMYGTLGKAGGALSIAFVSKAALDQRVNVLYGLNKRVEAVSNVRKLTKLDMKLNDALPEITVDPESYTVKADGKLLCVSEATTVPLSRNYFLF
Sequence of Urease (P07374 whole entry): as the sequence (P07374 whole entry, looked up) above

`CC(=O)OCC1=C(C(=O)O)N2C(=O)[C@@H](NS(=O)(=O)c3ccc(/N=c4/sc(-c5ccc(Cl)cc5)cn4Cc4ccccc4)cc3)[C@H]2SC1`: the IC50 in assay [1] is 543 µM. Moreover, the inhibition in the assay on Bacillus cereus [2] was found to be 64%. The “inhibition zone (IZ)” value (in the assay with Saccharomyces cerevisiae [3]; in assay [4]; in the assay on Bacillus cereus [7]) was “inactive” throughout. Further, the “inhibition zone (IZ)” value amounted to 10 mm with Candida albicans [5]; 8 mm with Enterococcus faecalis [6]; 22 mm with Staphylococcus aureus [8]; 8 mm in assay [9]; 8 mm with Pseudomonas aeruginosa [10].
Consider `OC(Cn1cncn1)(Cn1cncn1)c1ccc(F)cc1F` [FLUCONAZOLE], for which the zone of inhibition at 5 µg/disc with Saccharomyces cerevisiae [11] is more than 25 mm; in the assay on Candida albicans [12], 25 mm.
As for `O=C(Nc1ccccc1)Nc1ccc(S(=O)(=O)Cl)cc1`, the IC50 at Urease is 388 µM. Besides, the inhibition turned out to be 100% in assay [13] and 39.3% in assay [14]. Also, the “inhibition zone (IZ)” value in the assay with Saccharomyces cerevisiae [3] came to 15 mm; in the assay with Candida albicans [5], 8 mm; with Staphylococcus aureus [8], 6 mm. Further, the “inhibition zone (IZ)” value (in [4]; in the assay with Enterococcus faecalis [6]; with Bacillus cereus [7]; in assay [9]; with Pseudomonas aeruginosa [10]) was “inactive” in each case.
On to `CC(=O)OCC1=C(C(=O)O)N2C(=O)[C@@H](NC(=O)CN3CCN(c4ccc([N+](=O)[O-])cc4F)CC3)[C@H]2SC1`, for which, in [1], the IC50 was found to be 1170 µM. Also, in the assay with Bacillus cereus [2], the inhibition is 24%. Also, the “inhibition zone (IZ)” value came out at 30 mm with Saccharomyces cerevisiae [3]; 22 mm in assay [4]; 15 mm in the assay with Candida albicans [5]; 8 mm with Enterococcus faecalis [6]; 10 mm with Bacillus cereus [7]; 18 mm in the assay with Staphylococcus aureus [8]. In assay [9], the “inhibition zone (IZ)” value is 6 mm. Further, the “inhibition zone (IZ)” value in the assay on Pseudomonas aeruginosa [10] is “inactive”.
With `CC1(C)S[C@@H]2[C@H](NC(=O)[C@H](N)c3ccccc3)C(=O)N2[C@H]1C(=O)O` [AMPICILLIN], the zone of inhibition at 10 µg/disc came out at 15 mm with Bacillus cereus [15]; 10 mm with Enterococcus faecalis [16]; 35 mm in the assay on Staphylococcus aureus [17]; 18 mm with Pseudomonas aeruginosa [18]; 18 mm in [19]; 10 mm in the assay on Escherichia coli.
